From ChEMBL document CHEMBL3271992, “Synthesis of 4-alkyl and 4-(beta-alkylvinyl) derivatives of primaquine as potential antimalarials” (J Med Chem, 1979) come the findings set out here.

The subject of one data set is Leishmania donovani. Put plainly: Antileishmanial activity against Leishmania donovani infected in hamster. Type of data set: functional, organism-based.
Data set [1] concerns Plasmodium cynomolgi. The data set can be described thus: Antimalarial activity against Plasmodium cynomolgi infected in rhesus monkey assessed as time duration between end of treatment and relapse at 1 mg/kg administered via stomach tube once daily for 7 days with 2.5 mg of base/kg of chloroquine1. Type of data set: functional.
The subject of data set [2] is Plasmodium cynomolgi. The data set can be described thus: Antimalarial activity against Plasmodium cynomolgi infected in rhesus monkey assessed as time duration between end of treatment and relapse at 0.5 mg/kg administered via stomach tube once daily for 7 days with 2.5 mg of base/kg of chloroquine1. Type of data set: functional.
Data set [3] concerns Plasmodium cynomolgi. Put plainly: Antimalarial activity against Plasmodium cynomolgi infected in rhesus monkey assessed as infection cure at 0.5 mg/kg administered via stomach tube once daily for 7 days with 2.5 mg of base/kg of chloroquine. Type of data set: functional, organism-based. Set-up: dose 0.5 mg/kg.
Data set [4] deals with Plasmodium cynomolgi. The data set can be described thus: Antimalarial activity against Plasmodium cynomolgi infected in rhesus monkey assessed as infection cure at 1 mg/kg administered via stomach tube once daily for 7 days with 2.5 mg of base/kg of chloroquine. Type of data set: functional, organism-based. Details: dose 1 mg/kg.
Data set [5] deals with Plasmodium berghei. Put plainly: Antimalarial activity against blood schizont stage of Plasmodium berghei infected in mouse assessed as mean survival time at 20 mg/kg (reference value: 6.2 +/- 0.5 days). Type of data set: functional.
The subject of data set [6] is Plasmodium berghei. Put plainly: Antimalarial activity against blood schizont stage of Plasmodium berghei infected in mouse assessed as mean survival time at 80 mg/kg (reference value: 6.2 +/- 0.5 days). Type of data set: functional.
Data set [7] relates to Plasmodium berghei. The data set can be described thus: Antimalarial activity against blood schizont stage of Plasmodium berghei infected in mouse assessed as mean survival time at 320 mg/kg (reference value: 6.2 +/- 0.5 days). Type of data set: functional.
For data set [8], the system named is Plasmodium cynomolgi. Put plainly: Antimalarial activity against Plasmodium cynomolgi infected in rhesus monkey assessed as infection cure at 0.25 mg/kg administered via stomach tube once daily for 7 days with 2.5 mg of base/kg of chloroquine. Type of data set: functional, organism-based. Set-up: dose 0.25 mg/kg.
Data set [9] deals with Plasmodium cynomolgi. Put plainly: Antimalarial activity against Plasmodium cynomolgi infected in rhesus monkey assessed as time duration between end of treatment and relapse at 0.25 mg/kg administered via stomach tube once daily for 7 days with 2.5 mg of base/kg of chloroquine1. Type of data set: functional, organism-based. Details: dose 0.25 mg/kg.
In data set [10] the test system is Plasmodium berghei yoelii. Put plainly: Antimalarial activity against sporozoite stage of Plasmodium berghei yoelii infected in mouse assessed as survival at 2.5 mg/kg, po after 30 days. Type of data set: functional, organism-based. Details: dose 2.5 mg/kg. Summed up: (§1)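 Mice infected with P. berghei yoelii (sporozoite challenge) were dosed on the day of challenge, in groups of five, either orally or subcutaneously at several dose levels. Compound was dissolved or suspended in 0.5% hydroxyethylcellulose–0.1% Tween 80. Prophylactic activity was read as survival of treated mice to 30 days, reported as cures per number treated, with toxic deaths noted.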

Data set [11] concerns Mus musculus. Put plainly: Toxicity in mouse infected with Plasmodium berghei assessed as death at 640 mg/kg after 2 to 5 days. The note with it: in vivo. Type of data set: organism-based. Set-up: dose 640 mg/kg.
Data set [12] concerns Plasmodium berghei. Put plainly: Antimalarial activity against blood schizont stage of Plasmodium berghei infected in mouse assessed as mean survival time at 40 mg/kg (reference value: 6.2 +/- 0.5 days). Type of data set: functional.
Data set [13] deals with Mus musculus. The data set can be described thus: Toxicity in mouse infected with Plasmodium berghei assessed as death at 320 mg/kg after 2 to 5 days. The note with it: in vivo. Type of data set: organism-based. Set-up: dose 320 mg/kg.
Data set [14] concerns Plasmodium berghei yoelii. The data set can be described thus: Antimalarial activity against sporozoite stage of Plasmodium berghei yoelii infected in mouse assessed as survival at 10 mg/kg, sc after 30 days. Type of data set: functional, organism-based. Details: dose 10 mg/kg. Summed up: as §1
In data set [15] the test system is Plasmodium berghei yoelii. Put plainly: Antimalarial activity against sporozoite stage of Plasmodium berghei yoelii infected in mouse assessed as survival at 10 mg/kg, po after 30 days. Type of data set: functional, organism-based. Details: dose 10 mg/kg. Put shortly:
as §1

Data set [16] concerns Plasmodium berghei yoelii. The data set can be described thus: Antimalarial activity against sporozoite stage of Plasmodium berghei yoelii infected in mouse assessed as survival at 160 mg/kg, sc after 30 days. Type of data set: functional, organism-based. Set-up: dose 160 mg/kg. Put shortly: as §1
In data set [17] the test system is Plasmodium berghei yoelii. The data set can be described thus: Antimalarial activity against sporozoite stage of Plasmodium berghei yoelii infected in mouse assessed as survival at 2.5 mg/kg, sc after 30 days. Type of data set: functional, organism-based. Set-up: dose 2.5 mg/kg. Summed up:
as §1

For data set [18], the system named is Plasmodium berghei. The data set can be described thus: Antimalarial activity against blood schizont stage of Plasmodium berghei infected in mouse assessed as mean survival time at 160 mg/kg (reference value: 6.2 +/- 0.5 days). Type of data set: functional.
The subject of data set [19] is Plasmodium berghei. The data set can be described thus: Antimalarial activity against blood schizont stage of Plasmodium berghei infected in mouse assessed as mean survival time at 640 mg/kg (reference value: 6.2 +/- 0.5 days). Type of data set: functional.

Calls of active or inactive are those of the source. No cut-off for these calls is given here.

Take `COc1cc(NC(C)CCCN)c2nccc(C=C(C)C)c2c1` (stereo unspecified): the outcome in the data set on Leishmania donovani was inactive.

Consider `CC/C(C)=C\c1ccnc2c(NC(C)CCCN)cc(OC)cc12` (stereo unspecified), for which, in the data set with Leishmania donovani, the result was inactive.

Take `CCCc1ccnc2c(NC(C)CCCN)cc(OC)cc12.O=C(O)/C=C/C(=O)O` (stereo unspecified): the Time was 23 days in the data set with Plasmodium cynomolgi [1] and 7 days in the data set on Plasmodium cynomolgi [2]. Besides, the result with Plasmodium cynomolgi [3], in the data set on Leishmania donovani and in the data set on Plasmodium cynomolgi [4] was inactive.

Turning to `COc1cc(NC(C)CCCN)c2nccc(CC3CCCCC3)c2c1.O=C(O)/C=C/C(=O)O` (stereo unspecified), the Time came out at 7 days in the data set with Plasmodium cynomolgi [1] and 6 days in the data set with Plasmodium cynomolgi [2]. For the same compound, the outcome in the data set with Plasmodium cynomolgi [3], in the data set on Leishmania donovani and with Plasmodium cynomolgi [4] was inactive.

Turning to `CCC(C)Cc1ccnc2c(NC(C)CCCN)cc(OC)cc12.O=C(O)/C=C/C(=O)O` (stereo unspecified), the Time in the data set with Plasmodium cynomolgi [1] came to 9 days; with Plasmodium cynomolgi [2] it was 7 days. Also, the result in the data set on Plasmodium cynomolgi [3], in the data set with Leishmania donovani and in the data set with Plasmodium cynomolgi [4] was inactive.

Regarding `COc1cc(NC(C)CCCN)c2nccc(CCCC3CCCCC3)c2c1.O=C(O)/C=C/C(=O)O` (stereo unspecified), the Time was determined as 8 days with Plasmodium cynomolgi [1] and 6 days with Plasmodium cynomolgi [2]. Also, the result in the data set with Plasmodium cynomolgi [3], in the data set with Leishmania donovani and in the data set with Plasmodium cynomolgi [4] was inactive. Besides, the MSD in the data set on Plasmodium berghei [5] was 0.3 days; with Plasmodium berghei [6], 0.4 days; in the data set with Plasmodium berghei [7], 0.9 days.

Consider `C/C=C\c1ccnc2c(NC(C)CCCN)cc(OC)cc12.O=C(O)/C=C/C(=O)O` (mixture of isomers), for which the Time with Plasmodium cynomolgi [1] and with Plasmodium cynomolgi [2] was 6 days each time. Also, the outcome (in the data set on Plasmodium cynomolgi [3]; in the data set on Plasmodium cynomolgi [8]; in the data set with Leishmania donovani; in the data set on Plasmodium cynomolgi [4]; with Plasmodium cynomolgi [9]; in [10]) was inactive.

For `COc1cc(NC(C)CCCN)c2ncccc2c1` (stereo unspecified) [PRIMAQUINE], the Activity entry in the data set on Mus musculus [11] and in the data set with Mus musculus [13] was “Toxic” throughout. Also, the MSD is 5 days in the data set with Plasmodium berghei [12], 4 days in the data set with Plasmodium berghei [5] and 9.4 days with Plasmodium berghei [6].

Consider `CCCCc1ccnc2c(NC(C)CCCN)cc(OC)cc12.O=C(O)/C=C/C(=O)O` (stereo unspecified), for which the Time is 22 days in the data set with Plasmodium cynomolgi [1] and 5 days with Plasmodium cynomolgi [2]. The outcome (in the data set with Plasmodium cynomolgi [3]; with Leishmania donovani; in the data set with Plasmodium cynomolgi [4]; in [10]; in data set [14]) was inactive.

In the case of `COc1cc(NC(C)CCCN)c2nccc(/C=C/C3CCCCC3)c2c1` (stereo unspecified), the result (in the data set on Leishmania donovani; in [15]; in [16]; in [14]) was inactive.

On to `CC/C=C/c1ccnc2c(NC(C)CCCN)cc(OC)cc12.O=C(O)/C=C/C(=O)O` (stereo unspecified), for which the Time is 10 days with Plasmodium cynomolgi [1] and 6 days with Plasmodium cynomolgi [2]. The outcome (in the data set with Plasmodium cynomolgi [3]; in the data set with Leishmania donovani; in the data set with Plasmodium cynomolgi [4]; in data set [10]; in data set [17]) was inactive. Besides, the MSD with Plasmodium berghei [12] was 5.1 days; in the data set on Plasmodium berghei [5], 3.1 days; in the data set with Plasmodium berghei [6], 6.5 days; in the data set with Plasmodium berghei [18], 7.5 days; with Plasmodium berghei [7] it was 9.5 days; in the data set with Plasmodium berghei [19], 10.3 days.

With `COc1cc(NC(C)CCCN)c2nccc(CCC3CCCCC3)c2c1.O=C(O)/C=C/C(=O)O` (stereo unspecified), the result with Leishmania donovani was inactive. Moreover, the values for the MSD with Plasmodium berghei [12], in the data set with Plasmodium berghei [18] and with Plasmodium berghei [19] were 0.3 days, 0.3 days and 0.5 days, respectively.

With `Br.COc1cc(NC(C)CCCN)c2nccc(/C=C/CC3CCCCC3)c2c1` (stereo unspecified), the outcome in the data set with Leishmania donovani was inactive. Besides, the MSD in the data set on Plasmodium berghei [5] was 0.4 days; in the data set with Plasmodium berghei [6], 0.9 days; with Plasmodium berghei [7], -0.4 days.

For `C/C=C/c1ccnc2c(NC(C)CCCN)cc(OC)cc12.O=C(O)/C=C/C(=O)O` (stereo unspecified), the Time turned out to be 18 days in the data set with Plasmodium cynomolgi [1] and 8 days in the data set with Plasmodium cynomolgi [2]. Besides, the result (with Plasmodium cynomolgi [3]; in the data set on Leishmania donovani; in the data set with Plasmodium cynomolgi [4]; in [14]) was inactive.
